Assay results taken from the array DNA melting data of Ke et al. (doi:10.1101/2024.01.08.574731).

Experiments:
[1] = folding enthalpy; higher = less favourable; fluorescence melt of hairpins on a sequencing array, two-state fit; settings: sodium 0.088 M
How it was run: (§1)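 Cy3 signals were normalised both to pre-quench Cy3 and to control constructs. They came from library hairpins carrying annealed Cy3 and quencher oligos on a sequenced MiSeq flow cell, imaged in 50 mM Na-HEPES pH 8.0, 25 mM NaCl, in 2.5 °C steps up to 60 °C. Bootstrapped two-state fits gave melting temperature and folding enthalpy, and four replicates were combined by inverse variance. Fitted temperatures were then raised by 9.35 °C to match UV melts.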

[2] = melting temperature; fluorescence melt of hairpins on a sequencing array, two-state fit, raised by 9.35 °C to match UV melts; settings: sodium 0.088 M
How it was run: as §1

## GTACTAGGAAACTAGTGC (.(((((....))))).)
[1]
  folding enthalpy: -26.9 kcal/mol
[2]
  Tm: 42.8 °C

## GATCGCGCTGGCGATC ((((((....))))))
[1]
  folding enthalpy: -32.5 kcal/mol
[2]
  Tm: 68.9 °C

## GATCAGACCCCTGATC ((((((....))))))
[1]
  folding enthalpy: -34.7 kcal/mol
[2]
  Tm: 47.7 °C

## GATCTGTAGCAGATC ((((((...))))))
[1]
  folding enthalpy: -37.4 kcal/mol
[2]
  Tm: 47.3 °C

## GCCTGCGAAAGCAGAGGC ((((((....)))..)))
[1]
  folding enthalpy: -17.6 kcal/mol
[2]
  Tm: 60.1 °C

## GGTCACGAAAGTGGTACC ((((((....)))..)))
[1]
  folding enthalpy: -14.3 kcal/mol
[2]
  Tm: 42.7 °C

## GCGGCCGAAAGGCACCGC ((((((....)))..)))
[1]
  folding enthalpy: -16.8 kcal/mol
[2]
  Tm: 56 °C

## GCGCAGCGAAAGCTTAGC ((..(((....)))..))
[1]
  folding enthalpy: -9.17 kcal/mol
[2]
  Tm: 40.5 °C

## GCGTAGCGAAAGCGATGC ((.(.((....)).).))
[1]
  folding enthalpy: -13.9 kcal/mol
[2]
  Tm: 51.6 °C

## GGGCGCGAAAGCGGACCC ((((((....)))..)))
[1]
  folding enthalpy: -12.8 kcal/mol
[2]
  Tm: 61.5 °C

## GATCCATCCTTGGATC ((((((....))))))
[1]
  folding enthalpy: -44.2 kcal/mol
[2]
  Tm: 53.6 °C

## GTGTGAACGAAAGTTCAC (((..(((....))))))
[1]
  folding enthalpy: -12.9 kcal/mol
[2]
  Tm: 65.6 °C

## GTAGACGAAAGTCAGTAC ((((((....)))..)))
[1]
  folding enthalpy: -9.2 kcal/mol
[2]
  Tm: 28.6 °C

## GAGGACGAAAGTCGGCTC ((((((....)))..)))
[1]
  folding enthalpy: -16.7 kcal/mol
[2]
  Tm: 45.6 °C

## GCTATGGGAAACTGTAGC ((((..(....)..))))
[1]
  folding enthalpy: -25.2 kcal/mol
[2]
  Tm: 36 °C

## GGTAGGGGAAACTCTGCC ((.((.(....).)).))
[1]
  folding enthalpy: -22.9 kcal/mol
[2]
  Tm: 35.1 °C

## GATGGAGGAAACTTCATC ((((.((....)).))))
[1]
  folding enthalpy: -37.5 kcal/mol
[2]
  Tm: 39.6 °C

## GTACGAGGAAACCCGTAC (((((.(....).)))))
[1]
  folding enthalpy: -30.8 kcal/mol
[2]
  Tm: 46.5 °C

## GATCGCAGAAGCGATC ((((((....))))))
[1]
  folding enthalpy: -30.8 kcal/mol
[2]
  Tm: 66.9 °C

## GCCGTTCGAAAGAAGGC (((.(((....))))))
[1]
  folding enthalpy: -30.4 kcal/mol
[2]
  Tm: 50.4 °C

## GAGGCCGGAAACGGCCCC (.(((((....))))).)
[1]
  folding enthalpy: -6.76 kcal/mol
[2]
  Tm: 51.2 °C

## GATTTACGAAAGTAGATC (((.(((....))).)))
[1]
  folding enthalpy: -29.5 kcal/mol
[2]
  Tm: 41.9 °C

## GCTGGTGGAAACATCAGC ((((.((....)).))))
[1]
  folding enthalpy: -39.5 kcal/mol
[2]
  Tm: 53.4 °C

## GCATTTTCGAAAGAATGC (((..(((....))))))
[1]
  folding enthalpy: -28.4 kcal/mol
[2]
  Tm: 35.5 °C

## GCCCTCCGAAAGGACGGC (((.(((....))).)))
[1]
  folding enthalpy: -40.7 kcal/mol
[2]
  Tm: 50.4 °C

## GAAAATGGAAACATTTTC (((((((....)))))))
[1]
  folding enthalpy: -44.6 kcal/mol
[2]
  Tm: 51 °C

## GTAGTTGGAAACGATTAC (((.(.(....).).)))
[1]
  folding enthalpy: -13.7 kcal/mol
[2]
  Tm: 30.9 °C

## GATCAACCGCTTGATC ((((((....))))))
[1]
  folding enthalpy: -34.4 kcal/mol
[2]
  Tm: 44.2 °C

## CGTGACGGAAACGTGACG (((.(((....))).)))
[1]
  folding enthalpy: -26.2 kcal/mol
[2]
  Tm: 48.9 °C

## GATCGCACAGGCGATC ((((((....))))))
[1]
  folding enthalpy: -33 kcal/mol
[2]
  Tm: 68.1 °C

## GATCGCGGGTGCGATC ((((((....))))))
[1]
  folding enthalpy: -34.5 kcal/mol
[2]
  Tm: 68.4 °C

## GCTGCCCGAAAGGGAGC (((.(((....))))))
[1]
  folding enthalpy: -23 kcal/mol
[2]
  Tm: 57.1 °C

## GAAGCCGAAAGGCATTTC ((((((....)))..)))
[1]
  folding enthalpy: -6.75 kcal/mol
[2]
  Tm: 25.9 °C

## GGGGTAGGAAACTATCCC (((.(((....))).)))
[1]
  folding enthalpy: -38.4 kcal/mol
[2]
  Tm: 48.9 °C

## GACCCCGCGAAAGCGGTC (((..(((....))))))
[1]
  folding enthalpy: -5.92 kcal/mol
[2]
  Tm: 28 °C

## GCGACCGAAAGGTTACGC ((((((....)))..)))
[1]
  folding enthalpy: -26.6 kcal/mol
[2]
  Tm: 50 °C

## GCGGCAGTCCGC ((((....))))
[1]
  folding enthalpy: -23.7 kcal/mol
[2]
  Tm: 59.7 °C

## GCGACATCGAAAGATCGC (((..(((....))))))
[1]
  folding enthalpy: -26.7 kcal/mol
[2]
  Tm: 45.9 °C
